Compound activity: PubChem, The Scripps Research Institute Molecular Screening Center
M5 PAM: human M5 muscarinic receptor positive allosteric modulators, primary screen, CHO-K1 cells, Fluo-8 calcium fluorescence. Muscarinic acetylcholine receptor M5 (Homo sapiens), P08912. CHO-K1 hM5, ACh EC20 PAM; 0% = ACh EC20, 100% = ACh EC100. activation, % at 3 µM. 0.3% of 360,000 active;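 active means activation above the run cutoff, the mean activation of all test compounds plus 3 SD, cut at about 18% in these data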
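Assay system: CHO-K1 hM5 cells / Incubation: Fluo-8 loading 80 min at 37 °C plus 30 min room temperature / Technique: Fluo-8 calcium dye fluorescence, kinetic read / Repeats: single replicate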
CHRM4 antagonist: human M4 muscarinic receptor antagonists, primary screen, CHO cells, Fluo-8 calcium fluorescence; 0.73% of 360,000 active; CHO-hM4 cells, ACh EC80; inhibition, % at 3 µM; Muscarinic acetylcholine receptor M4 (Homo sapiens), P08173; AID 624125, 2012;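 active means inhibition above its plate's cutoff, the mean inhibition of sample wells plus 3 SD, cut at about 27% in these data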;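 further: 0% = acetylcholine EC80 with DMSO and 100% = DMSO without agonist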
Target sequence (P08173 whole entry, looked up): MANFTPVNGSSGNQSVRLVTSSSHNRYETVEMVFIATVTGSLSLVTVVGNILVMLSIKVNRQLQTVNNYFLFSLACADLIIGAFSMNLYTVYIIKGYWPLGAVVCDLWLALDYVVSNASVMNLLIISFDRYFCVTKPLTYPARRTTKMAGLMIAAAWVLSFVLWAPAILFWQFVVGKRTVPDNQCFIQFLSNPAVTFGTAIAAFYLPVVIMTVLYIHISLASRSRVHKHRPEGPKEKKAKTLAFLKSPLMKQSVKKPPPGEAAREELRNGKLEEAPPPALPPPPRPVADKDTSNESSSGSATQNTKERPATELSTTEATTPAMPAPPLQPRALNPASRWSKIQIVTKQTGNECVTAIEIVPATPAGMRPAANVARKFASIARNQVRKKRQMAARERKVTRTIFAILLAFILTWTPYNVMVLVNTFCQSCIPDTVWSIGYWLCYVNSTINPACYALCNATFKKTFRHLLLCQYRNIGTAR
M4 PAM: human M4 muscarinic receptor positive allosteric modulators, primary screen, CHO-K1 cells, Fluo-8 calcium fluorescence | AID 624126, 2012 | 0.4% of 360,000 active | activation, % at 3 µM | CHO-K1 hM4/Gqi5, ACh EC20; 0% = ACh EC20, 100% = maximal ACh | Muscarinic acetylcholine receptor M4 (Homo sapiens), P08173;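 active means activation above its plate's cutoff, the mean activation of sample wells plus 3 SD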
CHRM5 agonist: human M5 muscarinic receptor agonists, primary screen, CHO-K1 cells, Fluo-8 calcium fluorescence; activation, % at 3 µM; 0.19% of 360,000 active; CHO-K1 hM5 cells; 0% DMSO wells, 100% maximal acetylcholine response; Muscarinic acetylcholine receptor M5 (Homo sapiens), P08912;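 active means activation above the run's mean over test compounds plus 3 SD, cut at about 23% in these data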;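 further: signal is peak over basal fluorescence ratio across the kinetic read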
M4 ag: human M4 muscarinic receptor agonists, primary screen, CHO-K1 cells, Fluo-8 calcium fluorescence; CHO-K1 hM4/Gqi5; vehicle 0%, full acetylcholine response 100%; activation, % at 3 µM; 0.14% of 360,000 active; AID 624127, 2012;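 active means activation above the run mean over all test wells plus 3 SD, cut at about 32% in these data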;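 further: peak over basal fluorescence ratio per well then scaled between controls; 0% = DMSO wells and 100% = acetylcholine at EC100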
M5 antag: human M5 muscarinic receptor antagonists, primary screen, CHO cells, Fluo-8 calcium fluorescence. Muscarinic acetylcholine receptor M5 (Homo sapiens), P08912. CHO-hM5 cells, ACh EC80. inhibition, % at 3 µM. 0.59% of 360,000 active;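 active means inhibition above a per-plate cutoff, the mean of that plate's test compounds plus 3 SD, cut at about 27% in these data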;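 further: 0% = acetylcholine EC80 with DMSO and 100% = DMSO without agonist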
An asterisk follows results filed as active. A selection: hits, their analogues and other compounds. The true share with any hit is near 1.9%.

SMILES	M5 PAM	CHRM4 antagonist	M4 PAM	CHRM5 agonist	M4 ag	M5 antag
Cc1ccnc(SCC(=O)Nc2sc3c(c2C#N)CCCC3)n1	-16	26	-11	2	13	30*
CN(c1ccccc1)S(=O)(=O)c1cccc(NC(=O)CSc2nnc(N)s2)c1	-17	11	-14	4	13	16
Cc1cc(=O)[nH]c2c1cnn2C(C)c1ccccc1 (stereo not drawn)	4	3	1	-3	0	1
COc1ccccc1N1CCN(C(=O)c2ccc3noc(-c4ccccc4)c3c2)CC1	-13	-23	-1	25*	8	4
CN1CCN(C(=O)/C(=C/c2ccccc2)c2ccccc2)CC1	-18	53*	-33	-12	1	28*
Cc1nc2nc(SCC(=O)NCCCN3CCCC3)nn2c(C)c1Cc1ccccc1Cl	-15	27*	-20	-9	1	26
CCc1ccc(NC2=NCC(=O)N2Cc2ccc3c(c2)OCO3)cc1	7	-6	21*	-9	2	-4
CC(C)C1C(=O)N(Cc2cn(CCC3OCCO3)nn2)CCS(=O)(=O)N1Cc1ccc(-c2ccc(F)cc2)cc1 (stereo not drawn)	-2	-19	9	0	4	7
COC(=O)[C@@H]1C[C@@]2(O)[C@H](O)[C@H](O)[C@H](O)C[C@H]2N1Cc1cc(F)ccc1F	0	-2	28*	5	2	-6
Nc1nc(N)c(N=O)c(Nc2cccc(Cl)c2)n1	-1	-9	5	45*	7	-7
N#C/C(=N\Nc1ccc([N+](=O)[O-])cc1)C(N)=S	-20	-2	-23	7	10	30*
CSc1ccc2c(c1)N(CCC1CCCCN1C)c1ccccc1S2 (stereo not drawn)	-19	98*	-19	4	19	100*
CC[N+](C)(C)CCN(Cc1ccc(Cl)cc1)c1ccccn1	-23	19	-15	-5	1	47*
O=c1[nH][nH]c2c1[C@H](CCc1cccc(Cl)c1)O[C@H](C1CCCC1)C2	-4	-23	7	4	1	2
COC(CNC(=O)c1ccc(CS(=O)(=O)c2c(Cl)cccc2Cl)o1)OC	4	-10	7	-6	1	6
Fc1cccc(Cc2noc(CN3CCCN(C4Cc5ccccc5C4)CC3)n2)c1	-20	54*	-22	-12	2	2
COC(=O)Cn1c(=O)cnc2ccccc21	2	4	0	1	-1	-3
COc1cccc(C(c2nnnn2C2CCCC2)N2CCN(C/C=C/c3ccccc3)CC2)c1OC (stereo not drawn)	-22	31*	-15	-8	3	71*
CCC1CCCCN1CCCNC(=O)c1ccc2c(c1)N(Cc1c(F)cccc1Cl)C(=O)CS2 (stereo not drawn)	-19	100*	-28	-11	2	76*
CCOC(=O)c1ccccc1NC(=O)CSc1nnnn1C	3	0	19*	-1	0	-7
N#Cc1c(NCc2ccccc2)ccnc1Cl	-4	5	-18	-5	9	4
Cc1cc(C)c(-c2csc(NC(=O)c3cc([N+](=O)[O-])ccc3N3CCOCC3)n2)c(C)c1	-20	36*	-18	-10	-1	23
CCc1sc(C(=O)Nc2ncccc2C)cc1C	0	10	5	0	2	9
Nc1cc(=O)[nH]c(SCC(=O)Nc2cccnc2Cl)n1	-7	-26	22*	-3	4	10
N#Cc1ccccc1S(=O)(=O)NC(=O)[C@H]1O[C@@H](n2cnc3c(N)ncnc32)[C@H](O)[C@@H]1O	8	-3	9	2	1	-4
SMILES	M5 PAM	CHRM4 antagonist	M4 PAM	CHRM5 agonist	M4 ag	M5 antag
CC1=NOC(=O)/C1=C/c1ccc(-c2ccc(Cl)cc2)o1	-7	34*	-2	2	9	17
O=C(O)c1ccc(NC(=O)c2ccco2)c(NC(=O)c2ccco2)c1	0	-4	4	-2	1	4
CC(=O)Nc1sc2c(c1C(c1ccccc1Cl)N1CCN(CCO)CC1)CCCC2 (stereo not drawn)	-25	11	-15	-5	6	65*
c1ccc(CN2OCC3Cn4c(nc5ccccc54)C32)cc1 (stereo not drawn)	7	-16	7	-1	1	-3
CC(=O)Nc1ccc2ccccc2c1	0	6	11	2	1	-4
Cc1ccc(C2N(c3ccccc3)C(=S)N3CCCN23)cc1 (stereo not drawn)	-29	48*	-14	-13	0	10
COCCn1c(SCC(=O)Nc2cc(C)on2)nc2c(c1=O)SC(C)C2 (stereo not drawn)	9	5	4	-2	1	2
CCN1CCC(CN2CCNC2=S)CC1	4	-1	0	-1	0	-6
C[C@H](NC(=O)[C@@H]1CCCN1C(=O)[C@@H]1CCCN1C(=O)c1cccc(Cl)c1)c1ccccc1	-9	2	4	4	0	7
O=C(Nc1nc2ccsc2c(=O)s1)c1ccc(F)cc1Cl	21*	-4	2	3	1	-7
CCN(CC)c1ccc(/C=C2/C(=O)c3ccc(C(=O)O)cc3C2=O)cc1	-17	33*	-12	33*	20	18
O=C1CC(c2ccccc2)Sc2ccccc2N1 (stereo not drawn)	7	2	-2	0	0	-6
Cc1cc(OC(=O)c2cc(Cl)ccc2Cl)c([N+](=O)[O-])c(=O)[nH]1	-11	0	2	3	2	0
CC1CCN(CC(=O)Nc2ccccc2-c2ccccc2)CC1	-24	27*	-13	-6	-2	9
